{"source": "ChEMBL document CHEMBL1126837", "about": "“Inhibitors of acyl-CoA:cholesterol acyltransferase. 5. Identification and structure-activity relationships of novel beta-ketoamides as hypocholesterolemic agents” (J Med Chem, 1993)", "key": {"O-acyltransferase": {"biological_target": "O-acyltransferase (Oryctolagus cuniculus, UniProt G1SFD9)", "sequence (G1SFD9 1-524)": "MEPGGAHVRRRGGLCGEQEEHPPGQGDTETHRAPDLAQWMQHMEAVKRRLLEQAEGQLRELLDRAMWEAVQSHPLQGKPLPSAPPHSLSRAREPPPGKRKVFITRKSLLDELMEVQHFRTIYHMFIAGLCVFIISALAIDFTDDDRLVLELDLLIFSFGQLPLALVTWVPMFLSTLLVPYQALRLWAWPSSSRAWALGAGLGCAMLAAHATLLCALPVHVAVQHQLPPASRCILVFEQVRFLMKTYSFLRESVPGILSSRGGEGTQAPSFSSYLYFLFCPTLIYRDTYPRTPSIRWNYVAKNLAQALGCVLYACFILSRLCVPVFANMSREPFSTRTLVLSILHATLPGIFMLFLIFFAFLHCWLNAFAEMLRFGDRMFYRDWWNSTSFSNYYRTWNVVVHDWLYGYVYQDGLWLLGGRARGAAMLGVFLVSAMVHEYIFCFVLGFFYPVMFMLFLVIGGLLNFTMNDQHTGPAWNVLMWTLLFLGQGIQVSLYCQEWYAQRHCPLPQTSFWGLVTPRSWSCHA", "assay": "In vitro inhibition of Acyl coenzyme A:cholesterol acyltransferase in intestinal microsomes isolated from cholesterol-fed rabbits", "assay_type": "functional, Intestine", "how_it_was_run": "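Intestinal microsomes from cholesterol-fed rabbits were incubated with the compound and [1-14C]oleoyl-CoA as substrate. IC50 is the micromolar concentration giving 50% inhibition of enzyme activity. Each determination was done in triplicate.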"}, "Rattus norvegicus [1]": {"tested_on": "Rattus norvegicus", "assay": "Tested for percentage change in total cholesterol in cholic acid (0.5%)-cholesterol (1.5%) -peanut oil (5.5%)-fed rats at 3 mg/kg", "assay_type": "functional", "how_it_was_run": "(§1)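 Male Sprague-Dawley rats (200-225 g) got a single oral gavage at 4 p.m. The compound was suspended in 1.5% carboxymethylcellulose/0.2% Tween-20 in water; controls got vehicle. Rats then fed ad libitum overnight on chow with 5.5% peanut oil, 1.5% cholesterol and 0.5% cholic acid. Blood was taken by cardiac puncture under ether at 8 a.m. Serum total cholesterol is given as % change versus vehicle controls (unpaired two-tailed t-test, p<0.05).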"}, "Rattus norvegicus [2]": {"tested_on": "Rattus norvegicus", "assay": "Tested for percentage change in total cholesterol in cholic acid (0.5%)-cholesterol (1.5%) -peanut oil (5.5%)-fed rats at 30 mg/kg", "assay_type": "functional", "how_it_was_run": "as §1"}}}
{"smiles": "CCCCCCCCCCCC(=O)CC(=O)Nc1c(C(C)C)cccc1C(C)C", "values": [{"measurement": "IC50", "setting": "O-acyltransferase", "result": 69, "unit": "nM"}, {"measurement": "Change", "setting": "Rattus norvegicus [1]", "result": -25, "unit": "%"}, {"measurement": "Change", "setting": "Rattus norvegicus [2]", "result": -43, "unit": "%"}]}
{"smiles": "CCCCCCCCCCCCC1CCCC(C(=O)Nc2c(C(C)C)cccc2C(C)C)C(=O)N1", "note": "(stereo unspecified)", "values": [{"measurement": "IC50", "setting": "O-acyltransferase", "result": 22, "unit": "nM"}, {"measurement": "Change", "setting": "Rattus norvegicus [2]", "result": -47, "unit": "%"}]}
{"smiles": "CCCCCCCCCCCC(=O)CC(=O)Nc1c(OC)cc(OC)cc1OC", "values": [{"measurement": "IC50", "setting": "O-acyltransferase", "result": 150, "unit": "nM"}, {"measurement": "Change", "setting": "Rattus norvegicus [2]", "result": -31, "unit": "%"}]}
{"smiles": "CCCCCCCCCCCCCC(=O)CC(=O)Nc1c(C(C)C)cccc1C(C)C", "values": [{"measurement": "IC50", "setting": "O-acyltransferase", "result": 6, "unit": "nM"}, {"measurement": "Change", "setting": "Rattus norvegicus [1]", "result": -38, "unit": "%"}, {"measurement": "Change", "setting": "Rattus norvegicus [2]", "result": -66, "unit": "%"}]}
{"smiles": "CCCCCCCCCCCC(=O)C(C)(C)C(=O)Nc1c(OC)cc(OC)cc1OC", "values": [{"measurement": "IC50", "setting": "O-acyltransferase", "result": 370, "unit": "nM"}, {"measurement": "Change", "setting": "Rattus norvegicus [1]", "result": 0, "unit": "%"}, {"measurement": "Change", "setting": "Rattus norvegicus [2]", "result": -44, "unit": "%"}]}
{"smiles": "CCCCCCCCCCCC(=O)C(C)(C)C(=O)N(C)c1c(C(C)C)cccc1C(C)C", "values": [{"measurement": "IC50", "setting": "O-acyltransferase", "result": 1000, "unit": "nM"}, {"measurement": "Change", "setting": "Rattus norvegicus [1]", "result": 0, "unit": "%"}, {"measurement": "Change", "setting": "Rattus norvegicus [2]", "result": -60, "unit": "%"}]}
{"smiles": "CCCCCCCCCC(=O)CC(=O)Nc1c(C(C)C)cccc1C(C)C", "values": [{"measurement": "IC50", "setting": "O-acyltransferase", "result": 97, "unit": "nM"}, {"measurement": "Change", "setting": "Rattus norvegicus [1]", "result": -5, "unit": "%"}, {"measurement": "Change", "setting": "Rattus norvegicus [2]", "result": -54, "unit": "%"}]}
{"smiles": "CCCCCCCCCCCCCCC(=O)CC(=O)Nc1c(C(C)C)cccc1C(C)C", "values": [{"measurement": "IC50", "setting": "O-acyltransferase", "result": 24, "unit": "nM"}, {"measurement": "Change", "setting": "Rattus norvegicus [1]", "result": -34, "unit": "%"}, {"measurement": "Change", "setting": "Rattus norvegicus [2]", "result": -57, "unit": "%"}]}
{"smiles": "CCCCCCCC1CCC(C(=O)Nc2c(C(C)C)cccc2C(C)C)C(=O)O1", "note": "(stereo unspecified)", "values": [{"measurement": "IC50", "setting": "O-acyltransferase", "result": 340, "unit": "nM"}, {"measurement": "Change", "setting": "Rattus norvegicus [2]", "result": -11, "unit": "%"}]}
{"smiles": "CC(C)c1cccc(C(C)C)c1NC(=O)C/C(CC(c1ccccc1)c1ccccc1)=N\\O", "values": [{"measurement": "IC50", "setting": "O-acyltransferase", "result": 210, "unit": "nM"}, {"measurement": "Change", "setting": "Rattus norvegicus [1]", "result": 0, "unit": "%"}, {"measurement": "Change", "setting": "Rattus norvegicus [2]", "result": -1, "unit": "%"}]}
{"smiles": "CCCCCCC1CCC(C(=O)Nc2c(C(C)C)cccc2C(C)C)C(=O)O1", "note": "(stereo unspecified)", "values": [{"measurement": "Change", "setting": "Rattus norvegicus [2]", "result": -43, "unit": "%"}]}
{"smiles": "CCCCCCCCCCCCC(=O)CC(=O)Nc1c(C(C)C)cccc1C(C)C", "values": [{"measurement": "IC50", "setting": "O-acyltransferase", "result": 11, "unit": "nM"}, {"measurement": "Change", "setting": "Rattus norvegicus [1]", "result": -31, "unit": "%"}, {"measurement": "Change", "setting": "Rattus norvegicus [2]", "result": -56, "unit": "%"}]}
{"smiles": "CC(C)c1cccc(C(C)C)c1NC(=O)CC(=O)CC(c1ccccc1)c1ccccc1", "values": [{"measurement": "IC50", "setting": "O-acyltransferase", "result": 44, "unit": "nM"}, {"measurement": "Change", "setting": "Rattus norvegicus [1]", "result": -23, "unit": "%"}, {"measurement": "Change", "setting": "Rattus norvegicus [2]", "result": -43, "unit": "%"}]}
{"smiles": "CC(C)c1cccc(C(C)C)c1NC(=O)CC(=O)C(c1ccccc1)c1ccccc1", "values": [{"measurement": "IC50", "setting": "O-acyltransferase", "result": 35, "unit": "nM"}, {"measurement": "Change", "setting": "Rattus norvegicus [1]", "result": -21, "unit": "%"}, {"measurement": "Change", "setting": "Rattus norvegicus [2]", "result": -65, "unit": "%"}]}
{"smiles": "CCCCCCCCCCC(=O)CC(=O)Nc1c(C(C)C)cccc1C(C)C", "values": [{"measurement": "IC50", "setting": "O-acyltransferase", "result": 60, "unit": "nM"}, {"measurement": "Change", "setting": "Rattus norvegicus [2]", "result": -30, "unit": "%"}]}
{"smiles": "CCCCCCCCCCCCC1CC(C(=O)Nc2c(C(C)C)cccc2C(C)C)C(=O)N1", "note": "(stereo unspecified)", "values": [{"measurement": "IC50", "setting": "O-acyltransferase", "result": 53, "unit": "nM"}, {"measurement": "Change", "setting": "Rattus norvegicus [2]", "result": -20, "unit": "%"}]}
{"smiles": "CCCCCCCCCCCC(=O)C(C)(C)C(=O)N(C)c1c(OC)cc(OC)cc1OC", "values": [{"measurement": "Change", "setting": "Rattus norvegicus [2]", "result": -40, "unit": "%"}]}
{"smiles": "CC(C)c1cccc(C(C)C)c1NC(=O)CC(=O)CCCCCCCCCCOC1CCCCO1", "note": "(stereo unspecified)", "values": [{"measurement": "IC50", "setting": "O-acyltransferase", "result": 57, "unit": "nM"}, {"measurement": "Change", "setting": "Rattus norvegicus [1]", "result": -17, "unit": "%"}, {"measurement": "Change", "setting": "Rattus norvegicus [2]", "result": -67, "unit": "%"}]}
{"smiles": "CC(C)c1cccc(C(C)C)c1NC(=O)CC(=O)c1ccccc1", "values": [{"measurement": "IC50", "setting": "O-acyltransferase", "result": 810, "unit": "nM"}, {"measurement": "Change", "setting": "Rattus norvegicus [1]", "result": 0, "unit": "%"}, {"measurement": "Change", "setting": "Rattus norvegicus [2]", "result": -4, "unit": "%"}]}
{"smiles": "CC(C)c1cccc(C(C)C)c1NC(=O)CC(O)CC(c1ccccc1)c1ccccc1", "note": "(stereo unspecified)", "values": [{"measurement": "IC50", "setting": "O-acyltransferase", "result": 3500, "unit": "nM"}, {"measurement": "Change", "setting": "Rattus norvegicus [2]", "result": -10, "unit": "%"}]}
{"smiles": "CC(C)c1cccc(C(C)C)c1NC(=O)CC(=O)C1(c2ccccc2)CCCC1", "values": [{"measurement": "IC50", "setting": "O-acyltransferase", "result": 11, "unit": "nM"}, {"measurement": "Change", "setting": "Rattus norvegicus [2]", "result": -37, "unit": "%"}]}
{"smiles": "CC(C)c1cccc(C(C)C)c1NC(=O)CC(=O)CCCCCCCCCCO", "values": [{"measurement": "IC50", "setting": "O-acyltransferase", "result": 230, "unit": "nM"}, {"measurement": "Change", "setting": "Rattus norvegicus [1]", "result": -2, "unit": "%"}, {"measurement": "Change", "setting": "Rattus norvegicus [2]", "result": -29, "unit": "%"}]}
{"smiles": "CCCCCCCC1CC(C(=O)Nc2c(C(C)C)cccc2C(C)C)C(=O)O1", "note": "(stereo unspecified)", "values": [{"measurement": "Change", "setting": "Rattus norvegicus [2]", "result": -26, "unit": "%"}]}
